The text below walks through data of paper PMC2077835 (Drug metabolism and disposition: the biological fate of …, 2006).

SMILES strings stand for the structures.

Data set [1] in a line: Kinetics of M1 formation by pooled HLMs. The data set is classed as in vitro ADME, human. In outline: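 Initial-rate conditions (<20% substrate consumption). Pooled microsomes at 0.02 mg/ml with substrate from 0.05 μM upward, in 250 μl. Equilibrated 5 min at 37°C, started with NADPH, run 3 min. M1 measured by LC/MS/MS. Mean of duplicates fitted to Michaelis-Menten by nonlinear regression, with an Eadie-Hofstee plot; CLint = Vmax/Km.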

The target of a further data set is recombinant human CYP1A2 (Homo sapiens, UniProt P05177). As to the kind of experiment: DB289 consumption by recombinant CYP1A2. The format is in vitro ADME. The following applies: 3.0 μM DB289, 50 pmol/ml P450, 15 min. In outline:
(§1)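 Baculovirus-insect-cell Supersomes coexpressing human P450 with NADPH-P450 reductase; the CYP2E1 enzyme also had cytochrome b5. 3.0 μM substrate, 50 pmol/ml P450 (100 pmol/ml for CYP2C8 and CYP2C9), in 100 mM phosphate pH 7.4 with 3.3 mM MgCl2 and 1 mM NADPH, 37°C, 15 min. Quenched in ice-cold acidified acetonitrile with deuterated internal standard, then LC/MS/MS. Percent consumed relative to 0 min; control Supersomes; duplicates.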

In data set [2] the target is T1, CYP2D6 (Homo sapiens, UniProt P10635). The data set can be described thus: DB289 consumption by recombinant CYP2D6. The following applies: 3.0 μM DB289, 50 pmol/ml P450, 15 min. The data set is classed as in vitro ADME. An outline of the steps: as §1
T1 sequence (P10635 whole entry): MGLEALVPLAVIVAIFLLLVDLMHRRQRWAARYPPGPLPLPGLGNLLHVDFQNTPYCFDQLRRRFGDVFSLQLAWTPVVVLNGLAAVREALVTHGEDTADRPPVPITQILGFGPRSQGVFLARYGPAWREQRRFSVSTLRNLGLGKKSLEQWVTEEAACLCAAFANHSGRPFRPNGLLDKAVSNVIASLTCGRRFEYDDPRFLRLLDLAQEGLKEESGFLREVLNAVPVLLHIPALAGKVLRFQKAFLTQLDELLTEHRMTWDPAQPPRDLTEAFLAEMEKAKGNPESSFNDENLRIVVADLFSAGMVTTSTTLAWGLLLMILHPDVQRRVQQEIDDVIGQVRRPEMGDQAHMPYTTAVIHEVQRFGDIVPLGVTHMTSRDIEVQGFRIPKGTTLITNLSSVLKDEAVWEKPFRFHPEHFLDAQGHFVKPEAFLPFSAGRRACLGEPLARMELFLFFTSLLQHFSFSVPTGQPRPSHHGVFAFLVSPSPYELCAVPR
Data set [3] deals with T2, CYP2E1 (Homo sapiens, UniProt P05181). As to the kind of experiment: DB289 consumption by recombinant CYP2E1. The format is in vitro ADME. Particulars: 3.0 μM DB289, 50 pmol/ml P450, 15 min. An outline of the steps: as §1
T2 sequence (P05181 whole entry): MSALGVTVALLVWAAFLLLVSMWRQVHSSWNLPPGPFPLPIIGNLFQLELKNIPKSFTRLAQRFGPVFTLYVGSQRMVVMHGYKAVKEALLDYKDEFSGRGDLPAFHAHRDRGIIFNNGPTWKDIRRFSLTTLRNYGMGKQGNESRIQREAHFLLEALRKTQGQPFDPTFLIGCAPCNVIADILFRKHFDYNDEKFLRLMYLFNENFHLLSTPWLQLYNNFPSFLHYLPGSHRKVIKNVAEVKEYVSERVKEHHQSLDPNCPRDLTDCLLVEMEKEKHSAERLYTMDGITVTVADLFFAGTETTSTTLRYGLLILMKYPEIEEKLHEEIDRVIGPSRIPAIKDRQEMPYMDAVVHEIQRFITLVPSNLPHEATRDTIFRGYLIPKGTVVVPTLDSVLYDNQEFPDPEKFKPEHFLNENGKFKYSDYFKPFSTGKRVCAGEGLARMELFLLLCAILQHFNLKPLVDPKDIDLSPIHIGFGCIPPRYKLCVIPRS
Data set [4] has as its target T3, CYP2C19 (Homo sapiens, UniProt P33261). The data set can be described thus: DB289 consumption by recombinant CYP2C19. The data set is classed as in vitro ADME. Particulars: 3.0 μM DB289, 50 pmol/ml P450, 15 min. In outline: as §1
A further data set concerns the target T4, recombinant CYP4F2 (Homo sapiens, UniProt P78329).
T4 sequence (P78329 5-520): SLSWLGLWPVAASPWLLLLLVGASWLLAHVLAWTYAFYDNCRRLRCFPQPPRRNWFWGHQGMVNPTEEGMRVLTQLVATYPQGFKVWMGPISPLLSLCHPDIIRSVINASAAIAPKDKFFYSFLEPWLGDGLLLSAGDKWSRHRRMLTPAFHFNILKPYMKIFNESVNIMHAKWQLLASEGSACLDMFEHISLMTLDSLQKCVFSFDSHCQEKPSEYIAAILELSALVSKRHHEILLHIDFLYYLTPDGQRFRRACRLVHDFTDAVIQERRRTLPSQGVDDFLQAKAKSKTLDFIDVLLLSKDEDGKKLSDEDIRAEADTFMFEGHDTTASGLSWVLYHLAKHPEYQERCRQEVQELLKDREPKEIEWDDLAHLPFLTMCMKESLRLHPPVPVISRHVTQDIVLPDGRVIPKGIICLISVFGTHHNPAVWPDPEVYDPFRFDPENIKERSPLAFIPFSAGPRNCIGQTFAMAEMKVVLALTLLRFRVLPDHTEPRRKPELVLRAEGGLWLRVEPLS
As to the kind of experiment: DB289 consumption by recombinant CYP4F2. The format is in vitro ADME. Particulars: 3.0 μM DB289, 50 pmol/ml P450, 15 min. In outline: (§2)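 A second recombinant panel (Supersomes; the CYP2J2, CYP3A7 and CYP4F forms coexpressed with reductase and cytochrome b5). Each enzyme was incubated alone with 3.0 μM substrate and NADPH in pH 7.4 phosphate/MgCl2 at 37°C for 15 min. Acetonitrile quench with internal standard, centrifugation, LC/MS/MS. Percent consumed normalised to 0 min. Control Supersomes; means of duplicates.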

Another data set deals with T5, recombinant CYP4F3B (Homo sapiens, UniProt Q08477).
T5 sequence (Q08477 1-520 isoform Q08477-2): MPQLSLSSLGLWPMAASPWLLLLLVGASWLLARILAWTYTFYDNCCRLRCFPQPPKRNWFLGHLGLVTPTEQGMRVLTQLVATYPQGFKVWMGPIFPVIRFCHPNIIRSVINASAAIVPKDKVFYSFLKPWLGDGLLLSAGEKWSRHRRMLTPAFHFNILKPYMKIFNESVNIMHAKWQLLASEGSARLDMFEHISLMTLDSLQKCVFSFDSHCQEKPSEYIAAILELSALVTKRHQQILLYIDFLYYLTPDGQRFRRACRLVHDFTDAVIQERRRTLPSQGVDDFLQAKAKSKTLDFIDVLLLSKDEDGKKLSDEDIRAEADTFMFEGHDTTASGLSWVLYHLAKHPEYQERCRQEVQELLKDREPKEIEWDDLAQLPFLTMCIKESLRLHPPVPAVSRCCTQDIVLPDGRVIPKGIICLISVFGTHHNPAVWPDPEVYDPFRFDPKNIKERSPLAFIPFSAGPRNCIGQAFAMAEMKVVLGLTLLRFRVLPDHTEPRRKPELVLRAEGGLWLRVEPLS
The data set can be described thus: DB289 consumption by recombinant CYP4F3B. The data set is classed as in vitro ADME. The following applies: 3.0 μM DB289, 50 pmol/ml P450, 15 min. An outline of the steps:
as §2

Data set [5] has as its target recombinant human CYP4F12 (Homo sapiens, UniProt Q9HCS2). The data set can be described thus: DB289 consumption by recombinant CYP4F12. The format is in vitro ADME. The following applies: 3.0 μM DB289, 50 pmol/ml P450, 15 min. An outline of the steps: as §2
Data set [6] has as its target recombinant human CYP2C18 (Homo sapiens, UniProt P33260). The data set can be described thus: DB289 consumption by recombinant CYP2C18. The data set is classed as in vitro ADME. Particulars: 3.0 μM DB289, 50 pmol/ml P450, 15 min.
Data set [7] concerns the target T6, CYP4A11 (Homo sapiens, UniProt Q02928). The data set can be described thus: DB289 consumption by recombinant CYP4A11. The following applies: 3.0 μM DB289, 50 pmol/ml P450, 15 min. The format is in vitro ADME.
Data set [8] concerns the target T3, CYP2C19. The data set can be described thus: Inhibition of P450 activities by DB289: S-mephenytoin 4′-hydroxylation. The data set is classed as in vitro ADME. The following applies: 3.0 μM DB289, pooled HLMs 0.25 mg/ml. An outline of the steps:
(§3)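 Test compound (3.0 μM) was preincubated 0 and 15 min with pooled microsomes (0.25 mg/ml) and 2 mM NADPH (final concentrations). A P450-selective marker substrate was then added and marker activity measured. Reference selective chemical inhibitors were run for comparison (none for CYP4A11). Solvent-only controls.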

The target of data set [9] is T1, CYP2D6. As to the kind of experiment: Inhibition of P450 activities by DB289: debrisoquine 4-hydroxylation. The data set is classed as in vitro ADME. The following applies: 3.0 μM DB289, pooled HLMs 0.25 mg/ml. In outline:
as §3

For data set [10], the target named is T2, CYP2E1. The data set can be described thus: Inhibition of P450 activities by DB289: lauric acid 11-hydroxylation. The following applies: 3.0 μM DB289, pooled HLMs 0.25 mg/ml. The data set is classed as in vitro ADME. An outline of the steps:
as §3

Data set [11] deals with T6, CYP4A11. As to the kind of experiment: Inhibition of P450 activities by DB289: lauric acid 12-hydroxylation. Particulars: 3.0 μM DB289, pooled HLMs 0.25 mg/ml. The data set is classed as in vitro ADME. In outline: as §3
Data set [12] is described as follows: DB289 metabolism by heat-inactivated human liver microsomes. The format is in vitro ADME. Particulars: 60°C for 90 s; data not shown. In outline: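 Human liver microsomes were heated at 60°C for 90 s before incubation to inactivate flavin monooxygenase. Then used in standard NADPH incubations (pH 7.4 phosphate, MgCl2, 37°C) to test FMO contribution to substrate metabolism.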
For orientation: Liver microsomes are a subcellular fraction often used to study metabolism.

For data set [13] the following is noted: oral; ref Yeates, 2003; cited from earlier work.
For data set [14] the following is noted: ref Fitzpatrick et al., 2004; cited from earlier work.

T6 sequence (Q02928 5-519): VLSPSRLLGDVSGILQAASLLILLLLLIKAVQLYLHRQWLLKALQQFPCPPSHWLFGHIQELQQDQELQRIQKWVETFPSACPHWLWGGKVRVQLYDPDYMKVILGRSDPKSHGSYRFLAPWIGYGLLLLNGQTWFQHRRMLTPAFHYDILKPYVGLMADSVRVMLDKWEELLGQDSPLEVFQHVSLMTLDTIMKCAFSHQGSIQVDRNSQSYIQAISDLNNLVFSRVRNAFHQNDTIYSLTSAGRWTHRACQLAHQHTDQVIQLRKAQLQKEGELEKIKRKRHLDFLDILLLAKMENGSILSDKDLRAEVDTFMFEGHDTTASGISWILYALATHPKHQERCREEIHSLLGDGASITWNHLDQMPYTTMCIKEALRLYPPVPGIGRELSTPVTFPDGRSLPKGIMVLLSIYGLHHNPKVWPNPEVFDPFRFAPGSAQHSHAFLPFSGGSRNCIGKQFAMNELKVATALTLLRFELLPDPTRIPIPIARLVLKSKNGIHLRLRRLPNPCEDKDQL
T3 sequence (P33261 whole entry): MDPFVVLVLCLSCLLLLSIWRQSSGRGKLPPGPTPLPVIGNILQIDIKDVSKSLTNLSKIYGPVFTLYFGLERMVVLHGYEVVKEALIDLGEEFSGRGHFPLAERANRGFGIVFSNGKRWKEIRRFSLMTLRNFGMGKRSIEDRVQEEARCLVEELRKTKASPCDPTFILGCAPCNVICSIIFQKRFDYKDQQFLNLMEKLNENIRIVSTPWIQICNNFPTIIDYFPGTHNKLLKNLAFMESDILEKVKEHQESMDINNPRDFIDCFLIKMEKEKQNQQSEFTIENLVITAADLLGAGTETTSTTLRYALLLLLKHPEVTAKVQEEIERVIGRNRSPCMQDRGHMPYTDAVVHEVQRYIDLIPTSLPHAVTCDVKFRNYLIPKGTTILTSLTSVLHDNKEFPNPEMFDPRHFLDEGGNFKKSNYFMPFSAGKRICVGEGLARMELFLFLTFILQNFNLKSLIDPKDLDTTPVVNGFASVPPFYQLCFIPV
Sequence of recombinant human CYP1A2 (P05177 2-516 limits assumed): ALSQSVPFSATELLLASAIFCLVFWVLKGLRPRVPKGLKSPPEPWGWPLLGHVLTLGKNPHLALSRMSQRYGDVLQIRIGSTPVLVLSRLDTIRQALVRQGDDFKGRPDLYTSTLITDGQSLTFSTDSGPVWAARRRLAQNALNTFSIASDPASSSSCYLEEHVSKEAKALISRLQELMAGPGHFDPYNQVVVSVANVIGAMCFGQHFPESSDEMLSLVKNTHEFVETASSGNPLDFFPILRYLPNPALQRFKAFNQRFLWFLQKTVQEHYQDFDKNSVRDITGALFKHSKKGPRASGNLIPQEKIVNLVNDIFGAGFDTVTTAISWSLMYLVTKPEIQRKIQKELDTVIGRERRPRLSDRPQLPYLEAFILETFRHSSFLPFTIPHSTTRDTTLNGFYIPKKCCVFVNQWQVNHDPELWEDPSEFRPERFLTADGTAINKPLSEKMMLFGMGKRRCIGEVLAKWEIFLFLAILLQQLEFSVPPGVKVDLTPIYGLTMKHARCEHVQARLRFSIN
Sequence of recombinant human CYP4F12 (Q9HCS2 whole entry): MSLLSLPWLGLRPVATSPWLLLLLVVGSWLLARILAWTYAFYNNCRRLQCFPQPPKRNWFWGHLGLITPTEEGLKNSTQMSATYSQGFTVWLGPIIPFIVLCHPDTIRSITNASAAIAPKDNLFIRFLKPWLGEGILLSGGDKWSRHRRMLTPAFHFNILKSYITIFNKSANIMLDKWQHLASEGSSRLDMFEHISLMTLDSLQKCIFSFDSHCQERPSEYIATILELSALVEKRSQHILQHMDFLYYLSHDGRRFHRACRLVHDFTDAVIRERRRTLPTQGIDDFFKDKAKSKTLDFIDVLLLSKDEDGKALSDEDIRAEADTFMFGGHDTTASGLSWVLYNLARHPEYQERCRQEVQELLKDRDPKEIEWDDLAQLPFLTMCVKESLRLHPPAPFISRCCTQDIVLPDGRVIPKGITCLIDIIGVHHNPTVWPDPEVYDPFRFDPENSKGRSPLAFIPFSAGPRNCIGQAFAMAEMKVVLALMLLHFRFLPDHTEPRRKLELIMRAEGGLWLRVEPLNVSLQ
Sequence of recombinant human CYP2C18 (P33260 26-490): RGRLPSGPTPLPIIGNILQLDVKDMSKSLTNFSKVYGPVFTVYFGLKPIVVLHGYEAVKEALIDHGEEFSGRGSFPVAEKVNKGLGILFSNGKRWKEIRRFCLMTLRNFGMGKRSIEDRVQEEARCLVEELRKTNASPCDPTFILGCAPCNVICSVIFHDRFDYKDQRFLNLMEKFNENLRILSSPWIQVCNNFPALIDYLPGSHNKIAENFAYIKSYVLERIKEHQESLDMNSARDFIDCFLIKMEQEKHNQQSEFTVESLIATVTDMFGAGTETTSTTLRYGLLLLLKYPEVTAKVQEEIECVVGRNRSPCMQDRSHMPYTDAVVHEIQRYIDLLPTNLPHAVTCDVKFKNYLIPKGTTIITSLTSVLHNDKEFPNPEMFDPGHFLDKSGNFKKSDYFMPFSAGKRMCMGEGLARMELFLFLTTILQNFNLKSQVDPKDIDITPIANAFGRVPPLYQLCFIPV

For the compound `CON=C(N)c1ccc(-c2ccc(-c3ccc(C(N)=NOC)cc3)o2)cc1` [DB289, 2,5-bis(4-amidinophenyl)furan-bis-O-methylamidoxime], the Vmax in data set [1] (DB289 O-demethylation in HLMs) amounted to 3770 pmol/min/mg protein; in data set [1] (M1 formation, 0.02 mg/ml HLM, 3 min), 3.8 nmol/min/mg protein; in data set [1] (M1 formation, 0.02 mg/ml HLM, 3 min, total P450), 10.5 nmol/min/nmol P450. For the same compound, the “percentage of substrate consumed” value is 61% on recombinant human CYP1A2; 9% on CYP2D6 [2]; 7% at CYP2E1 [3]; “less than 5%” on CYP2C19 [4]; 98% on recombinant CYP4F2; 40% on recombinant CYP4F3B. The entries for the “percentage of substrate consumed” value (in [5]; in data set [6]; at CYP4A11 [7]) were 10%, “less than 5%” and “less than 5%”, respectively. Further, the “inhibition of CYP2C19 activity” value against CYP2C19 [8] is “minimal to no inhibition”. For the same compound, the “inhibition of CYP2D6 activity” value against CYP2D6 [9] was “minimal to no inhibition”. In addition, the “inhibition of CYP2E1 activity” value on CYP2E1 [10] was “minimal to no inhibition”. Further, on CYP4A11 [11], the “inhibition of CYP4A11 activity” value is “minimal to no inhibition”. Further, in data set [12], the “effect of heat inactivation of microsomes on DB289 metabolism” value is listed as “did not impede DB289 metabolism”. Moreover, the tolerability entry in [13] is listed as “well tolerated, with no serious side effects”. For the same compound, in data set [14], the plasma protein binding result is “high plasma protein-binding”.
